The test system of one assay is CCRF-CEM. Nature of the assay: NCI-60 single-dose antiproliferative screen. To be noted: Homo sapiens, 48 h, read-out: growth percent. The assay is classed as cell-based. The method in brief: (§1)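 NCI-60 protocol. Lines were grown in RPMI 1640 with 5% FBS and 2 mM L-glutamine, plated and incubated 24 h at 37 °C; time-zero plates were TCA-fixed. The test compound was dissolved in DMSO, diluted in medium with 50 μg/mL gentamicin and given once at a final 10^-5 M (DMSO control) for 48 h. Cells were fixed with cold TCA (1 h, 4 °C) and stained with 0.4% SRB in 1% acetic acid for 10 min. Dye was dissolved in 10 mM Trizma base and read at 515 nm. Growth percent was calculated from time-zero, test and control ODs.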

The test system of another assay is MOLT-4. Nature of the assay: NCI-60 single-dose antiproliferative screen. The assay is classed as cell-based. To be noted: Homo sapiens, MOLT-4, 48 h, read-out: growth percent. The method in brief:
as §1

For a further assay, the system named is A549/ATCC. Nature of the assay: NCI-60 single-dose antiproliferative screen. The assay is classed as cell-based. To be noted: Homo sapiens, A549, 48 h, read-out: growth percent. The method in brief:
as §1

For another assay, the system named is HOP-62. Nature of the assay: NCI-60 single-dose antiproliferative screen. The format is cell-based. To be noted: Homo sapiens, HOP-62, 48 h, read-out: growth percent. The method, boiled down: as §1
Another assay concerns NCI-H322M. Nature of the assay: NCI-60 single-dose antiproliferative screen. The assay is classed as cell-based. To be noted: Homo sapiens, 48 h, read-out: growth percent. The method in brief: as §1
The test system of the next assay is SW-620. Nature of the assay: NCI-60 single-dose antiproliferative screen. The assay is classed as cell-based. To be noted: Homo sapiens, SW-620, 48 h, read-out: growth percent. The method, boiled down:
(§2)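 Cells grown in RPMI 1640 with 5% FBS and 2 mM L-glutamine, plated and held 24 h at 37 °C; time-zero plates TCA-fixed. DMSO stocks were diluted in gentamicin-containing medium to a final 10^-5 M, with a DMSO-only control. Exposure 48 h, 5% CO2. Adherent cells TCA-fixed 1 h at 4 °C, stained with 0.4% SRB, solubilised in 10 mM Trizma base, read at 515 nm. Growth percent derived from ODtzero, ODtest and ODctrl.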

Another assay deals with SF-268. Nature of the assay: NCI-60 single-dose antiproliferative screen. The assay is classed as cell-based. To be noted: Homo sapiens, SF-268, 48 h, read-out: growth percent. The method, boiled down: as §1
The next assay concerns SF-539. Nature of the assay: NCI-60 single-dose antiproliferative screen. The format is cell-based. To be noted: Homo sapiens, SF-539, 48 h, read-out: growth percent. The method, boiled down:
as §2

A further assay deals with SNB-75. Nature of the assay: NCI-60 single-dose antiproliferative screen. The assay is classed as cell-based. To be noted: Homo sapiens, SNB-75, 48 h, read-out: growth percent. The method, boiled down:
as §2

In another assay the test system is M14. Nature of the assay: NCI-60 single-dose antiproliferative screen. The format is cell-based. To be noted: Homo sapiens, M14, 48 h, read-out: growth percent. The method in brief:
as §1

A further assay concerns SK-MEL-28. Nature of the assay: NCI-60 single-dose antiproliferative screen. The format is cell-based. To be noted: Homo sapiens, SK-MEL-28, 48 h, read-out: growth percent. The method in brief: as §2
Another assay has as its system UACC-257. Nature of the assay: NCI-60 single-dose antiproliferative screen. The assay is classed as cell-based. To be noted: Homo sapiens, UACC-257, 48 h, read-out: growth percent. The method in brief:
as §2

A further assay has as its system IGROV1. Nature of the assay: NCI-60 single-dose antiproliferative screen. To be noted: Homo sapiens, IGROV-1, 48 h, read-out: growth percent. The assay is classed as cell-based. The method, boiled down:
as §1

The next assay has as its system OVCAR-3. Nature of the assay: NCI-60 single-dose antiproliferative screen. The assay is classed as cell-based. To be noted: Homo sapiens, OVCAR-3, 48 h, read-out: growth percent. The method, boiled down: as §1
Another assay deals with OVCAR-4. Nature of the assay: NCI-60 single-dose antiproliferative screen. The format is cell-based. To be noted: Homo sapiens, OVCAR-4, 48 h, read-out: growth percent. The method in brief: as §1
The subject of the next assay is OVCAR-8. Nature of the assay: NCI-60 single-dose antiproliferative screen. To be noted: Homo sapiens, OVCAR-8, 48 h, read-out: growth percent. The format is cell-based. The method, boiled down:
as §1

The test system of a further assay is SN12C. Nature of the assay: NCI-60 single-dose antiproliferative screen. To be noted: Homo sapiens, 48 h, read-out: growth percent. The assay is classed as cell-based. The method in brief: as §2
The test system of the next assay is DU-145. Nature of the assay: NCI-60 single-dose antiproliferative screen. The format is cell-based. To be noted: Homo sapiens, DU-145, 48 h, read-out: growth percent. The method in brief:
as §1

The next assay relates to MDA-MB-231 ATCC. Nature of the assay: NCI-60 single-dose antiproliferative screen. The assay is classed as cell-based. To be noted: Homo sapiens, MDA-MB-231, 48 h, read-out: growth percent. The method in brief: as §1
Assay [1] deals with NCI-H460 cells. Nature of the assay: Wound healing assay. The format is cell-based, human.
Assay [2] concerns NCI-H460 cells. Nature of the assay: Colony-forming ability. The assay is classed as cell-based, human.
The subject of the next assay is ACHN. Nature of the assay: NCI-60 single-dose antiproliferative screen. The assay is classed as cell-based. To be noted: Homo sapiens, 48 h, read-out: growth percent. The method in brief: as §1
Another assay relates to HL-60(TB). Nature of the assay: NCI-60 single-dose antiproliferative screen. The format is cell-based. To be noted: Homo sapiens, HL-60, 48 h, read-out: growth percent.
The subject of another assay is A498. Nature of the assay: NCI-60 single-dose antiproliferative screen. The format is cell-based. To be noted: Homo sapiens, A498, 48 h, read-out: growth percent. The method, boiled down:
as §1

4 compounds from PMC9476207 (ACS Omega, 2022) can be followed below.

Consider `COc1cc(CNC(=O)CCCC/C=C/C(C)C)ccc1OCc1cn(-c2ccc(C#N)cc2)nn1` [14j, (E)-N-(4-((1-(4-Cyanophenyl)-1H-1,2,3-triazol-4-yl)methoxy)-3-methoxybenzyl)-8-methylnon-6-enamide], for which the activity at 10 µM in the assay with CCRF-CEM was 86.2%; with MOLT-4 it was 88.4%; in the assay on A549/ATCC, 84.8%; in the assay on HOP-62, 103%; in the assay on NCI-H322M, 95.3%; with SW-620, 98%. The activity at 10 µM stood at 90.9% in the assay on SF-268; 94.5% in the assay with SF-539; 94.2% with SNB-75; 95.3% in the assay on M14; 105% in the assay with SK-MEL-28; 94.3% with UACC-257. Besides, the activity at 10 µM with IGROV1 came to 100%; in the assay on OVCAR-3, 109%; with OVCAR-4 it was 94.9%; in the assay with OVCAR-8, 63.3%; in the assay with SN12C it was 98.3%; with DU-145, 44.4%. In the assay on MDA-MB-231 ATCC, the activity at 10 µM was 90.8%. In the assay on NCI-H460 cells [1], the “migration capacity (wound healing)” value is reported as “moderate wound healing”. Also, the colony-forming ability entry in the assay on NCI-H460 cells [2] is reported as “inhibited the colony-forming ability”.

Regarding `COc1cc(CNC(=O)C[C@H](C)CCC=C(C)C)ccc1OCc1cn(-c2ccc(Cl)cc2)nn1` [18b, (R)-N-(4-((1-(4-Chlorophenyl)-1H-1,2,3-triazol-4-yl)methoxy)-3-methoxybenzyl)-3,7-dimethyloct-6-enamide], the activity at 10 µM with CCRF-CEM is 92.9%; with MOLT-4, 71.7%; with A549/ATCC, 57.1%; in the assay on HOP-62 it was 61.5%; with NCI-H322M, 83.5%; in the assay on SW-620 it was 76.8%. Also, the activity at 10 µM stood at 95.4% in the assay with SF-268; 67.7% with SF-539; 41.6% in the assay on SNB-75; 90.8% in the assay on M14; 87% in the assay on SK-MEL-28; 85.5% with UACC-257. The activity at 10 µM with IGROV1 was found to be 80.2%; with OVCAR-3, 82.3%; with OVCAR-4 it was 52.7%; with OVCAR-8, 49.1%; in the assay on ACHN it was 44.8%; in the assay with SN12C it was 67.7%. The activity at 10 µM in the assay with DU-145 came to 82.8%; in the assay with MDA-MB-231 ATCC it was 59.6%; in the assay on HL-60(TB), 87.8%; with A498, 98.9%.

Regarding `COc1cc(CNC(=O)CCCC/C=C/C(C)C)ccc1OCc1cn(-c2ccc(Br)cc2)nn1` [14k, (E)-N-(4-((1-(4-Bromophenyl)-1H-1,2,3-triazol-4-yl)methoxy)-3-methoxybenzyl)-8-methylnon-6-enamide], the activity at 10 µM in the assay with CCRF-CEM turned out to be 94.2%; with MOLT-4, 77.5%; with A549/ATCC, 88.5%; in the assay with HOP-62, 88.2%; in the assay with NCI-H322M, 90.6%; in the assay on SW-620, 94.7%. Also, the activity at 10 µM was 78.9% in the assay on SF-268; 92.4% with SF-539; 90.9% in the assay with SNB-75; 90.2% in the assay on M14; 100% in the assay on SK-MEL-28; 90.5% in the assay on UACC-257. Also, the activity at 10 µM in the assay on IGROV1 stood at 72.7%; in the assay on OVCAR-3, 100%; in the assay with OVCAR-4, 89.2%; in the assay with OVCAR-8, 79.6%; with ACHN, 87.7%; in the assay with SN12C it was 83%. Moreover, the activity at 10 µM with DU-145 amounted to 98.8%; in the assay on MDA-MB-231 ATCC, 71.3%.

In the case of `COc1cc(CNC(=O)CCCC/C=C/C(C)C)ccc1OCc1cn(-c2ccc(F)cc2)nn1` [14h, (E)-N-(4-((1-(4-Fluorophenyl)-1H-1,2,3-triazol-4-yl)methoxy)-3-methoxybenzyl)-8-methylnon-6-enamide], the activity at 10 µM worked out at 79.7% in the assay with CCRF-CEM; 82.6% in the assay with MOLT-4; 84.3% with A549/ATCC; 84.1% in the assay on HOP-62; 91.8% in the assay with NCI-H322M; 91% in the assay on SW-620. Also, the activity at 10 µM in the assay with SF-268 was 87.2%; with SF-539, 92.2%; in the assay with SNB-75, 83.5%; in the assay with M14, 94%; in the assay with SK-MEL-28, 102%; with UACC-257 it was 90.2%. For the same compound, the activity at 10 µM in the assay on IGROV1 is 97%; with OVCAR-3 it was 96.4%; in the assay on OVCAR-4, 82.2%; in the assay on OVCAR-8, 71.5%; in the assay on ACHN, 81.2%; in the assay on SN12C it was 82.4%. Besides, the activity at 10 µM in the assay on DU-145 came to 96.1%; in the assay with MDA-MB-231 ATCC, 69.1%.
